ChEMBL document CHEMBL2029219, “Synthesis, biological evaluation, and molecular modeling of natural and unnatural flavonoidal alkaloids, inhibitors of kinases” (J Med Chem, 2012)

What was measured:
[1] = molecular target: Cyclin-dependent kinase 5/CDK5 activator 1 (Homo sapiens, UniProt Q00535); assay: Inhibition of human recombinant CDK5/p25 using [gamma 33P]ATP after 30 mins by scintillation counting; assay type: protein-complex assay
Method in brief: (§1)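 Native starfish M-phase oocyte CDK1/cyclin B, or recombinant human CDK5/p25, in buffer A pH 7.5 with heparin and BSA. Stopped on P81 paper, washed in 1% phosphoric acid, counted by scintillation. Blank subtracted; % of maximal activity; DMSO dilution controls.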

[2] = molecular target: Glycogen synthase kinase-3 (Sus scrofa, UniProt B2LUN4+I6LNT8); assay: Inhibition of porcine brain GSK3alpha/beta using GS1 as substrate
Method in brief: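 Native GSK-3α/β purified from porcine brain, assayed as for CDK1. Buffer A pH 7.5 with heparin and BSA, 30 °C, 15 μM [γ-33P]ATP, phosphorylated GS-1 peptide as substrate. Read by P81 paper capture and scintillation counting. Activity as % of uninhibited control after blank subtraction.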

[3] = molecular target: Dual specificity protein kinase CLK1 (Mus musculus, UniProt P22518); assay: Inhibition of GST-tagged mouse recombinant CLK1 expressed in Escherichia coli using GRSRSRSRSRSR as substrate
[4] = molecular target: Dual specificity tyrosine-phosphorylation-regulated kinase 1A (Rattus norvegicus, UniProt Q63470); assay: Inhibition of GST-tagged rat recombinant DYRK1A expressed in Escherichia coli using KKISGRLSPIMTEQ as substrate
[5] = Inhibition of starfish oocyte CDK1/cyclin B using [gamma 33P]ATP after 30 mins by scintillation counting; parameters: species or system Asteroidea
Method in brief: as §1, with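 “BSA. Substrate histone H1 25 μg with 15 μM [γ-33P]ATP, 30 min at 30 °C.” for “BSA.”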

Chain of Dual specificity protein kinase CLK1 (P22518 whole entry): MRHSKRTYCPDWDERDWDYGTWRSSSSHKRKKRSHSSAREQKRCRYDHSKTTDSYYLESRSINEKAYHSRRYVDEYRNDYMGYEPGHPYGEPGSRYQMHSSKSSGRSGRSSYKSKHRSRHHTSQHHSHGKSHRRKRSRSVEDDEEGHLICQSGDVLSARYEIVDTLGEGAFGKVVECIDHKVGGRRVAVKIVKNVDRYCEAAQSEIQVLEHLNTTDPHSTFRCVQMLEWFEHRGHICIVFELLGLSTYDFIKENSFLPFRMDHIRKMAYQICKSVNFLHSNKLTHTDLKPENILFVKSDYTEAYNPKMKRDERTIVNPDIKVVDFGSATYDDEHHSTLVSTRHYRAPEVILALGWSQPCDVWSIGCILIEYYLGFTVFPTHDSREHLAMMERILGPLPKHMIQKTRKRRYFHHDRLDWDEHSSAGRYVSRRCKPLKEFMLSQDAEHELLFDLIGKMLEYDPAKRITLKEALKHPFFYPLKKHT
Chain of Cyclin-dependent kinase 5/CDK5 activator 1 (Q00535 whole entry): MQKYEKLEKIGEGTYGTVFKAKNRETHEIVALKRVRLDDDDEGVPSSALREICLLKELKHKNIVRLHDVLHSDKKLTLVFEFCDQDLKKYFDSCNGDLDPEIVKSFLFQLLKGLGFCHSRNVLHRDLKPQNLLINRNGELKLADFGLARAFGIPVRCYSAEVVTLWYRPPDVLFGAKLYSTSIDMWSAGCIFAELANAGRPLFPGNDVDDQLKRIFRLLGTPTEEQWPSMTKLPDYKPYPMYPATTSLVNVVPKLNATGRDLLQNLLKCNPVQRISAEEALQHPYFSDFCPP
Chain of Cyclin-dependent kinase 5/CDK5 activator 1 (Q15078 whole entry, further chain): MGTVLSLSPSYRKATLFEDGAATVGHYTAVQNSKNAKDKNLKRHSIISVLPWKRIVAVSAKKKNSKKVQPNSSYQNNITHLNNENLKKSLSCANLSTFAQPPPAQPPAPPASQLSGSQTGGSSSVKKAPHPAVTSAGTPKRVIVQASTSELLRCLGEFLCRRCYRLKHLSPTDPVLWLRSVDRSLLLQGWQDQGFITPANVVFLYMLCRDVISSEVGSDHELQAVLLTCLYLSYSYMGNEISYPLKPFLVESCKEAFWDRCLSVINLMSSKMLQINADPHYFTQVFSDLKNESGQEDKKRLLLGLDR

| Structure (SMILES) | IC50 [1] [µM] | IC50 [2] | IC50 [3] [µM] | IC50 [4] [µM] | IC50 [5] [µM] |
| --- | --- | --- | --- | --- | --- |
| CN1CCCC[C@@H]1c1c(O)cc(O)c2c(=O)cc(-c3ccccc3)oc12 | 0.95 | >= 10 uM | > 10 | > 10 | 1.1 |
| CN1CCCC[C@H]1c1c(O)cc(O)c2c(=O)cc(-c3ccccc3)oc12 | 0.05 | 1.6 µM | 2.1 | > 10 | 0.03 |
| COc1cc(O)c(C2CCCCN2)c2oc(-c3ccccc3)cc(=O)c12 (stereo unspecified) | > 10 | > 10 µM | > 10 | > 10 | > 10 |
| CN1CCC[C@@H]1c1c(O)cc(O)c2c(=O)cc(-c3ccccc3)oc12 | 0.57 | 2.6 µM | 7.4 | > 10 | 0.39 |
| CN1CCC[C@H]1c1c(O)cc(O)c2c(=O)cc(-c3ccccc3)oc12 | 0.04 | 0.72 µM | 0.67 | > 10 |  |
| CCCCC[C@@H](NC)c1c(O)cc(O)c2c(=O)cc(-c3ccccc3)oc12 | 0.27 | 4.1 µM | > 10 | > 10 | 0.52 |
| CCCCC[C@H](NC)c1c(O)cc(O)c2c(=O)cc(-c3ccccc3)oc12 | 2.1 | > 10 µM | > 10 | > 10 | 5.4 |
| CN1CCCC1c1c(O)cc(O)c2c(=O)cc(-c3ccccc3)oc12 (racemic) | 0.09 | 1.3 µM | 1.6 | > 10 | 0.05 |
| O=c1cc(-c2ccccc2)oc2c(C3CCCN3)c(O)cc(O)c12 (racemic) | 1.1 | > 10 µM | > 10 | > 10 | 1.6 |
| CCCCCC(NC)c1c(O)cc(O)c2c(=O)cc(-c3ccccc3)oc12 (racemic) | 0.52 | 5.2 µM | > 10 | > 10 | 1.1 |
| CN1CCCCC1c1c(O)cc(O)c2c(=O)cc(-c3ccccc3)oc12 (racemic) | 1.7 | 5.1 µM | 8.5 | > 10 | 0.09 |
| O=c1cc(-c2ccccc2)oc2c(C3CCCCN3)c(O)cc(O)c12 (racemic) | 5.5 | > 10 µM | > 10 | > 10 | 5 |
| CN1CC[C@H](c2c(O)cc(O)c3c(=O)cc(-c4ccccc4Cl)oc23)[C@H](O)C1 (single isomer, unassigned) [ALVOCIDIB] |  | 0.36 µM |  |  | 0.09 |
| COc1cc(O)c(C2CCCCN2C)c2oc(-c3ccccc3)cc(=O)c12 (stereo unspecified) [BUCHENAVIANINE] | > 10 | > 10 µM | > 10 | > 10 | > 10 |
